Measured values as given in publication PMC2649372 (Biochemistry, 2008).
Residue numbers refer to the chain shown, from its start. Marks after values point to notes of the source that are not given here.

Columns and labels:
[1] = molecular target: E129K mutant 5-HT3 receptor (mouse 5-HT3A subunit) (Mus musculus, UniProt P23979, E129K); experiment: Agonist-induced currents, voltage clamp electrophysiology in Xenopus oocytes; type: cell-based; conditions: NR = no response
[2] = molecular target: N128-Nha mutant 5-HT3 receptor (mouse 5-HT3A subunit); experiment: Agonist-induced currents, voltage clamp electrophysiology in Xenopus oocytes; type: cell-based; conditions: SR = small (<100 nA) responses
In short: (§1)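 Mouse 5-HT3A receptor carrying Nha or Akp, introduced by nonsense suppression. Stage V-VI Xenopus oocytes were co-injected with 5 ng cRNA and 25 ng photodeprotected aminoacyl-tRNA. Controls received tRNA without an amino acid. At 24-72 h, agonist currents were recorded by two-electrode voltage clamp at -60 mV, 22-25 °C, in Ca-free ND96 (pH 7.5).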

[3] = molecular target: T1, E129H mutant 5-HT3 receptor (mouse 5-HT3A subunit) (Mus musculus, UniProt P23979, E129H); experiment: Agonist-induced currents, voltage clamp electrophysiology in Xenopus oocytes; type: cell-based
T1 sequence (P23979 24-483 isoform P23979-2 E129H limits assumed): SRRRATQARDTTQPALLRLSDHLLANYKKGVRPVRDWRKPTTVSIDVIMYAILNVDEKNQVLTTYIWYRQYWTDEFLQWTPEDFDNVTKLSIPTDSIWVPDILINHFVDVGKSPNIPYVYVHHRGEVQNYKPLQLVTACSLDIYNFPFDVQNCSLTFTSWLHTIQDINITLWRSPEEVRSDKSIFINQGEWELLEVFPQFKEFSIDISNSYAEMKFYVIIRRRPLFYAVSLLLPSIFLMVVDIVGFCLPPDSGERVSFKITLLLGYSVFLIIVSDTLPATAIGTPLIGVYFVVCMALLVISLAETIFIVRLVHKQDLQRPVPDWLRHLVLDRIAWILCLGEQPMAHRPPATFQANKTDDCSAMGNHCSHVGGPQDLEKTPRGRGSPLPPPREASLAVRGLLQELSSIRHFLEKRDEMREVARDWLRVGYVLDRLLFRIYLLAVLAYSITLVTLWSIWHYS

[4] = system: Asn128 mutant 5-HT3 receptors (all except Ala and Val); experiment: Relative efficacy of mCPBG, voltage clamp electrophysiology in Xenopus oocytes; type: cell-based, mouse; conditions: Asn128 mutations
[5] = molecular target: T2, N128R mutant 5-HT3 receptor (mouse 5-HT3A subunit) (Mus musculus, UniProt P23979, N128R); experiment: Agonist-induced currents, voltage clamp electrophysiology in Xenopus oocytes; type: cell-based; conditions: SR = small (<100 nA) responses
T2 sequence (P23979 24-483 isoform P23979-2 N128R limits assumed): T1 sequence (P23979 24-483 isoform P23979-2 E129H limits assumed) with N105R, H106E

[6] = molecular target: E129A mutant 5-HT3 receptor (mouse 5-HT3A subunit) (Mus musculus, UniProt P23979, E129A); experiment: as above; type: cell-based; conditions: NR = no response
[7] = molecular target: E129G mutant 5-HT3 receptor (mouse 5-HT3A subunit) (Mus musculus, UniProt P23979, E129G); experiment: as above; type: cell-based; conditions: NR = no response
[8] = molecular target: E129Q mutant 5-HT3 receptor (mouse 5-HT3A subunit) (Mus musculus, UniProt P23979, E129Q); experiment: as above; type: cell-based; conditions: NR = no response
[9] = molecular target: T3, N128-Akp mutant 5-HT3 receptor (mouse 5-HT3A subunit) (Mus musculus, UniProt Q6J1J7); experiment: Agonist-induced currents, voltage clamp electrophysiology in Xenopus oocytes; type: cell-based
T3 sequence (Q6J1J7 24-483): T1 sequence (P23979 24-483 isoform P23979-2 E129H limits assumed) with H106E, F436L
In short: as §1

E129K mutant 5-HT3 receptor (mouse 5-HT3A subunit), sequence (P23979 24-483 isoform P23979-2 E129K limits assumed): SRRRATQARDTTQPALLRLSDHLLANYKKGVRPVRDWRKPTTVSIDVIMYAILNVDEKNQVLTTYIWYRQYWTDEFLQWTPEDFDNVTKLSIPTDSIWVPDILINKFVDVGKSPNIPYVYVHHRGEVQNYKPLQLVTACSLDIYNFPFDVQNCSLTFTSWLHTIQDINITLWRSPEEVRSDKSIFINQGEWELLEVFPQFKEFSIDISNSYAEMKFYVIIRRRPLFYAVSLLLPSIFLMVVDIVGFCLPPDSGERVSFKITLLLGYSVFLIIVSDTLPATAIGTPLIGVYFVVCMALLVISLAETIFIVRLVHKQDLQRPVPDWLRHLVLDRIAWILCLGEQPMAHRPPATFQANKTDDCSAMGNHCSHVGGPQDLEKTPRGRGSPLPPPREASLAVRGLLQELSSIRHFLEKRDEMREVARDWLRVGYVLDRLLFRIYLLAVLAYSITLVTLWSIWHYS
E129A mutant 5-HT3 receptor (mouse 5-HT3A subunit), sequence (P23979 24-489 E129A): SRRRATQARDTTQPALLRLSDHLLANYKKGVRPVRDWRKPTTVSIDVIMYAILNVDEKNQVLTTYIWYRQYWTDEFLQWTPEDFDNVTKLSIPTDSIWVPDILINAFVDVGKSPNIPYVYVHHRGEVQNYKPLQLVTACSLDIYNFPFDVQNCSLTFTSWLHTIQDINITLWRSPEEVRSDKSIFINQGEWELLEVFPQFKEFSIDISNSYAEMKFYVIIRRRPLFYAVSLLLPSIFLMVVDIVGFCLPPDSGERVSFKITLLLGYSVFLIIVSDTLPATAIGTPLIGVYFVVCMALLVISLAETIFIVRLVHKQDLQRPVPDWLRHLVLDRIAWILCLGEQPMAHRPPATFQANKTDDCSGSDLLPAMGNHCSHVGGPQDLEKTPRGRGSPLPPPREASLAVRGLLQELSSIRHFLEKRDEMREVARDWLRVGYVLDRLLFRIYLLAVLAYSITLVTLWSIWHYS
E129Q mutant 5-HT3 receptor (mouse 5-HT3A subunit), sequence (P23979 24-483 isoform P23979-2 E129Q limits assumed): as the sequence (P23979 24-483 isoform P23979-2 E129K limits assumed) above, with K106Q counted along it
E129G mutant 5-HT3 receptor (mouse 5-HT3A subunit), sequence (P23979 24-483 isoform P23979-2 E129G limits assumed): as the sequence (P23979 24-483 isoform P23979-2 E129K limits assumed) above, with K106G counted along it

EC50 [1] [µM] | EC50 [2] [µM] | nH (Hill coefficient) [2] | pEC50 [2] | EC50 [3] [µM] | pEC50 [3] | increase of mCPBG Rmax compared to that of WT [4] | EC50 [5] [µM] | nH (Hill coefficient) [5] | pEC50 [5] | EC50 [6] [µM] | EC50 [7] [µM] | SMILES | nH (Hill coefficient) [3] | nH (Hill coefficient) [8] | EC50 [9] [µM] | nH (Hill coefficient) [9] | pEC50 [9]
> 100 | 2.8 | 2.18 ± 0.23 | 5.55 ± 0.02 ^b | 0.37 | 6.43 ± 0.04 | 2−19 fold | 7.3 | 1.93 ± 0.16 | 5.14 ± 0.02 ^b | > 100 | > 100 | N=C(N)NC(=N)Nc1cccc(Cl)c1 [mCPBG, m-chlorophenylbiguanide] | 1.63 ± 0.20 |  |  |  | 
 |  |  |  |  |  |  |  |  |  |  |  | NCCc1c[nH]c2ccc(O)cc12 [5-HT, 5-hydroxytryptamine] | 1.07 ± 0.24 ^b | 1.55 ± 0.07 ^b | 4.6 | 1.49 ± 0.06 ^b | 5.33 ± 0.01 ^b
